Source: PubChem BioAssay
Measles CPE – protection of cells from measles virus; Measles virus-infected cells, CPE protection, absorbance; protection (pct of control), % at 4 µM; 140,000 compounds, 1.5% hits; AID 841; in the data active means protection mostly above about 24%, no sharp cut-off; inactive means mostly below about 26%
ABCG2 inh – blocks JC-1 efflux by human ABCG2 transporter; IgMXP3 cells, flow cytometry; inhibition, % at 6.6 µM; 190,000 compounds, 0.1% hits;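 active means inhibition above 80%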
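test system = two drug-resistant human cell lines, ABCG2 and ABCB1 | amount = 3 million cells/mL final, two lines in 1:1 ratio | reagent = JC-1 transporter substrate | doses = one concentration, 6.6 µM final | incubation = 10 min at 25 °C | signal = flow cytometric JC-1 green MFI at 530 nm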
FLuc act counter – affects firefly luciferase, flagging false hits in luciferase stimulation screens. P08659. ATPlite luciferase biochemical, luminescence, 10 min; 0 = ATP-free wells, 1 = DMSO control. activation factor at 10 µM. 200,000 tested, under 10 active;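 active means luciferase activation factor, scaled between plate controls, of at least 2 with compound at 10 µM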
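Assay system: Luciferase/luciferin reagent mix; Medium: PBS as buffer for the ATP substrate; Dosing: test compounds dosed from 2 mM stocks in 100% DMSO; Times: 10 min, room temperature; Signal: luminescence from luciferase reaction; Read-out: luciferase activation; Controls: No-ATP low control, compound-free enzyme-plus-ATP high control.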
FLuc inhib CS – Photinus pyralis luciferase inhibition counter-screen | AID 1006 | 200,000 compounds, 1.5% hits | P08659 | ATPLite firefly luciferase biochemical luminescence, 10 min | inhibition, % at 10 µM;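 active means inhibition above about 50% when tested at 10 µM, limit read from the data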
DTT redox prof – compounds producing H2O2 with reducing agent – biochemical, NIH compound library profiling, artefact control for MLSCN library redox annotation, primary screen; DTT-dependent redox cycling H2O2, phenol red/HRP absorbance; 100% = 100 µM peroxide control, 0% = buffer; activation, % at 10 µM; 200,000 compounds, 0.03% hits; AID 878;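 active means activation of at least 50% relative to the plate's high and low controls in the primary single-dose screen; inactive means activation below 50%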;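 further: compound incubated with DTT at 0.8 mM final as the reducing agent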
ABCB1 inh – blocks JC-1 efflux by human ABCB1 transporter; CCRF-Adr cells, flow cytometry; AID 1326; inhibition, % at 6.6 µM; P08183; 190,000 compounds, 0.067% hits; in the data active means inhibition above about 40%;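 further: higher value means more JC-1 retained so stronger ABCB1 efflux block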
Target sequence (P08183 whole entry, looked up): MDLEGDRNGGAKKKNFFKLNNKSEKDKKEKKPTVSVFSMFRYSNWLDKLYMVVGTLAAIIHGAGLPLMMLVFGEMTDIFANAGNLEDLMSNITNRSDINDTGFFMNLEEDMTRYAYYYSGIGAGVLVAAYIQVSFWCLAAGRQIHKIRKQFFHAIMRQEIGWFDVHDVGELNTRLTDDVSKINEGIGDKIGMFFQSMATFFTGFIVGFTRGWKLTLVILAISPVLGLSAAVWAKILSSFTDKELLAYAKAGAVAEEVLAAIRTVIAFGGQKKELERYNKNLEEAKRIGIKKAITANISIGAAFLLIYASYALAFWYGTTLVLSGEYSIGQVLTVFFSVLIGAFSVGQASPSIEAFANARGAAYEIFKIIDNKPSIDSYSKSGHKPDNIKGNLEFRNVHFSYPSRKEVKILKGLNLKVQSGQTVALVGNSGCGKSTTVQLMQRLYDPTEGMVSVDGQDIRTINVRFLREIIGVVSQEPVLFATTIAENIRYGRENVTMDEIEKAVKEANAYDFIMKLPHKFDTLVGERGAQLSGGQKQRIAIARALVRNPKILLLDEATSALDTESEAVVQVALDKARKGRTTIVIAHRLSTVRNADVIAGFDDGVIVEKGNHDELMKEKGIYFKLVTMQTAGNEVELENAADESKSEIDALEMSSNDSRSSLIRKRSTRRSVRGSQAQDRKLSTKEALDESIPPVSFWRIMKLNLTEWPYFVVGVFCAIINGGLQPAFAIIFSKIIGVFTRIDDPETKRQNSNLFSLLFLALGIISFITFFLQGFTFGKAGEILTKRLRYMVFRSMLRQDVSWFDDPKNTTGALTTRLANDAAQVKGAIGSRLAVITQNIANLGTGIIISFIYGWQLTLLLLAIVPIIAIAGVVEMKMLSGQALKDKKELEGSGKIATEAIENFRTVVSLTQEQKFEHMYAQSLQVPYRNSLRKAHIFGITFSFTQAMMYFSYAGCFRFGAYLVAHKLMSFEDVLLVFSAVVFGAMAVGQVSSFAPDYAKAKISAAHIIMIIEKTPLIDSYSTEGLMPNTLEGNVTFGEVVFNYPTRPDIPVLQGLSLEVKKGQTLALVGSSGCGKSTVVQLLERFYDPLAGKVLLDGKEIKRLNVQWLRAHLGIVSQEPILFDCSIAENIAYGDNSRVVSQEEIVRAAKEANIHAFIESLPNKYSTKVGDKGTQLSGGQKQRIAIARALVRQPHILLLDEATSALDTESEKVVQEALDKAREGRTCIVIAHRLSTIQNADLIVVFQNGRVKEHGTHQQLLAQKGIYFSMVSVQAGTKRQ
Large screens that a line does not name were inactive. Sampled rows, rich in hits. Any-hit rate of the full collection: about 2.7%.

CCOC(=O)N1CCN(CC(O)COc2cc(C)ccc2C(C)C)CC1 (configuration not stated)	Measles CPE 29.9 (no result: ABCB1 inh)
Cc1ccc(C(=O)/C=C/Nc2ccccc2C(N)=O)o1	FLuc inhib CS 63
N/C(=N/OC(=O)c1cccc([N+](=O)[O-])c1)c1cccc([N+](=O)[O-])c1	none (no result: Measles CPE)
O=C(NNc1ccc(Cl)nn1)c1ccc(Cl)cc1	none
Cc1nc2cc(CO)ccc2s1	none
CCc1nc(C#N)c(N2CCOCC2)o1	none
Cc1cc(C)cc(NC(=O)C(Nc2ccccc2)c2ccccc2)c1 (configuration not stated)	Measles CPE 46
CC(C)n1c(/N=C/c2c[nH]c3ccccc23)nc2ccccc21	none
Cc1cc(-c2n[nH]c(=S)n2-c2ccc(F)cc2)nn1C	none (no result: Measles CPE)
CN(C)c1ccc(C(=O)c2ccccc2)cc1	Measles CPE 44
CCCCCNc1c(C(=O)OCC)c(=O)[nH]c2ccccc12	Measles CPE 35.6
COc1cc(/C=N/n2nnnc2N)ccc1OCc1c(C)no[n+]1[O-]	none
N#C/C(=C/c1ccc(-c2cc(C(=O)O)cc(C(=O)O)c2)o1)c1nc2ccccc2s1	none (no result: Measles CPE)
Cc1cc(C)n(-c2cc(N3CCN(C(=O)c4ccc(C(C)(C)C)cc4)CC3)ccc2[N+](=O)[O-])n1	none
N#C/C(=C/c1ccco1)c1nc2ccccc2s1	FLuc inhib CS 70
CCOc1ccc(NCC(=O)N/N=C/C=C/c2ccccc2)cc1	FLuc inhib CS 56
CCOc1ccc2c(c1)c(N=Nc1cccc(C(=O)O)c1)c(O)n2C	none
CN1C(=O)C2(Nc3ccccc3-c3nc4ccccc4n32)c2ccccc21 (configuration not stated)	none
CCc1ccc2oc(-c3cc(N=Cc4cccc(OC)c4O)ccc3O)nc2c1	FLuc inhib CS 84
COc1ccc(C(=O)Nn2c(SCC(=O)N3CCC(C)CC3)nc3ccccc3c2=O)cc1	FLuc inhib CS 75
COc1ccc(F)cc1S(=O)(=O)NC1CCCC1	none
Cc1ccc2nc(C(Cl)(Cl)Cl)nc(N/N=C/c3ccncc3)c2c1	none (no result: Measles CPE)
CC1CC1C(=O)Nc1nc(-c2ccc(Cl)s2)cs1 (configuration not stated)	none (no result: Measles CPE)
OCCC1CN(Cc2cccn2-c2ccccn2)CCN1C1CCCCC1 (configuration not stated)	none (no result: Measles CPE)
CCOc1nc2ccccc2cc1C=O	none (no result: Measles CPE)
COc1ccc2c(c1)-c1c(ssc1=S)C(C)(C)N2C(=O)CSC1=NCCS1	none
COc1ccc(CNC(=S)Nc2cccc(C)c2)cc1	Measles CPE 39.6
N/C(=N\OC(=O)c1ccc(=O)n(Cc2ccccc2)c1)c1ccccn1	none (no result: Measles CPE)
O=C(N/N=C/c1ccc2c(c1)OCO2)c1ccc2ccccc2n1	FLuc inhib CS 66.8 (no result: Measles CPE)
CCc1ccc(Nc2nnc(SCC(=O)Nc3sccc3C(N)=O)s2)cc1	none
COc1ccc2c(c1)O[C@@H](c1cccc(C(F)(F)F)c1)[C@H](O)C2=O	none
c1ccc2c(c1)CC(N1CCCCC1)c1ccccc1N2 (configuration not stated)	Measles CPE 42
NC(=O)C1CCN(C(=O)OCc2ccccc2)CC1	none
Cc1ccc(-c2nc(N/N=C/c3ccncc3)c3ccccc3n2)cc1	FLuc inhib CS 98
CCN(CC)C(=O)c1cc(Cl)ccn1	none (no result: Measles CPE)
Cc1noc(/C=C/c2cccs2)c1S(=O)(=O)N1CCC(C(=O)NCCCN2CCCC(C)C2)CC1 (configuration not stated)	none (no result: Measles CPE)
COc1cccc(/C=N/NC(=S)Nc2cccc(C(=O)O)c2)c1	FLuc inhib CS 53 (no result: Measles CPE)
COc1ccc2c(=O)c(-c3nc(C)cs3)coc2c1	FLuc inhib CS 77.6
C/C(=N\NC(=O)CSc1nnc(C)s1)c1ccc(Cl)cc1	none
O=C(NCc1ccccc1)NC(O)C(Cl)(Cl)Cl (configuration not stated)	none (no result: Measles CPE)
Cc1ccn2c(c1)nc(=S)n2C(=O)c1ccco1	FLuc inhib CS 93.6
NC(=O)c1ccccc1N/C=C/C(=O)c1ccc(Cl)cc1Cl	FLuc inhib CS 96
Cc1cc(Cl)c(S(=O)(=O)Nc2cc(S(=O)(=O)N3CCOCC3)ccc2F)cc1OCC(N)=O	none (no result: Measles CPE)
Cc1cc(C)n(-c2ccc(C(=O)Nc3ccccn3)cc2)n1	FLuc inhib CS 65
CNC(=O)c1cc(C)c(-c2ccccc2)s1	Measles CPE 49.3
COc1cc2c(cc1OC)CN(C(=O)c1ccccc1C(=O)O)CC2	Measles CPE 60
O=C(CN1CCN(c2ccccc2)CC1)Nc1ccccc1C(F)(F)F	Measles CPE 31.7
Cc1ccc(C(=O)Nc2ccc3c(c2)OCCO3)o1	FLuc inhib CS 84
N#C/C(=C\c1ccco1)c1nc2ccccc2s1	FLuc inhib CS 68
N/C(=N\OC(=O)c1ccc2ccccc2c1)c1ccncc1	none (no result: Measles CPE)
CC1(C)NC(=O)N(CC(O)COc2ccccc2C(=O)N2CCCCC2)C1=O (configuration not stated)	Measles CPE 44
Cc1ccc(OCc2n[nH]c(=S)n2N)cc1C	none (no result: Measles CPE)
O=C(NNC(=O)c1cccs1)c1ccc(Cl)c(Cl)c1	none
Cn1c(/N=C/c2c[nH]c3ccccc23)nc2ccccc21	FLuc inhib CS 87.8
C=CCNCCCCOc1ccc(OCC)cc1	none
O=C1NN(c2ccccc2)C(=O)/C1=C\c1cccc(OC(=O)c2cccs2)c1	none
CCOC(=O)CC(NC(=O)CCc1c(C)nc2ncnn2c1C)c1ccc(C)cc1 (configuration not stated)	none (no result: Measles CPE)
CC(C)Nc1ncnc2c1cnn2-c1ccccc1	FLuc inhib CS 79
S=c1sc(SCCOc2ccccc2)nn1-c1ccccc1	Measles CPE 93
CC1(C)CC(=O)c2sc(NC(=O)c3ccc4ncsc4c3)nc2C1	FLuc inhib CS 54.7
c1ccn(-c2ccc(-c3ccn[nH]3)cc2)c1	FLuc inhib CS 52.4 (no result: Measles CPE)
Cc1ccc2cc(CN(Cc3cccs3)Cc3nnnn3CC3CCCO3)c(=O)[nH]c2c1 (configuration not stated)	Measles CPE 30.6
O=C(COc1ccc(Cl)cc1Cl)NCc1ccncc1	none
Cc1cc(C)c2c3c(cn2n1)c(=O)n(C)c(=O)n3C	none (no result: Measles CPE, ABCG2 inh, FLuc act counter, FLuc inhib CS, ABCB1 inh)
CCc1ccc(CN(C)Cc2nc(COc3ccccc3)no2)nc1	none (no result: Measles CPE)
CCO[C@@H]1OC(C(N)=O)=C[C@H](c2ccccc2)[C@H]1CCCO	none (no result: Measles CPE)
O=C1NC(c2ccccc2)=N/C1=C/c1ccco1	FLuc inhib CS 72.8
O=C(COC(=O)c1cc(S(=O)(=O)N2CCOCC2)cs1)c1ccccc1	Measles CPE 51
CCC/C(=N\NC(=O)c1csc(C)c1C)c1cccs1	none
